# PTEN del growth = growth suppressors of cells with PTEN tumor suppressor deletion. HCT116 PTEN-null viability, CellTiter-Glo, 60 h; hits give low values. viability, % at 10 µM. 1.2% of 140,000 active. AID 827;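 active = viability at or below a set limit, 4 SD under the median of all tested compounds, cut at about 3.7% in these data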;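 also: PTEN knockout HCT116 line with beta catenin targeted HCT116 as companion control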
# HCT116 bCat-KO = beta-catenin-lacking colon tumor cell growth suppression. HCT116 beta-catenin knockout viability, CellTiter-Glo, 60 h; hits give low values. viability, % at 10 µM. 1.5% of 140,000 active;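 active = viability at or under a set limit, the compound median less 4 SD, cut at about 6% in these data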;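 also: 0% = Hyamine 1622 control at 20 µM and 100% = untreated cell control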
# HUVEC prolif 384 = inhibitors of human endothelial cell proliferation. HUVEC proliferation, CellTiter-Glo luminescence, 72 h; hits give low values. viability, % at 10 µM (by protocol). 1.1% of 86,000 active. AID 648;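 active = viability at or below 30%; inactive = viability above 30%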;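 also: 100% = median luminescence of DMSO-only cell control wells on each plate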
# Fibroblast inh = blocks proliferation of human lung fibroblasts | viability, % at 10 µM | AID 719 | LL 47 human lung fibroblast viability, ATP luminescence; hits give low values | 1.1% of 85,000 active;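 active = viability at or below 50% in the single dose screen; inactive = viability above 50%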;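 also: compound exposure lasted 72 h before the ATP readout; 100% = median luminescence of untreated cell-only wells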
#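 Times – overnight cell rest, 72 h compound treatment at 37 °C · Test system – human lung fibroblast line LL 47, low passage · Amount – 1,150 cells in each well · Controls – cell-only wells, no compound · Doses – 0.1% DMSO in all compound wells · Measured by – CellTiter-Glo luminescence · Buffer or medium – IMEM plus 15% FBS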
# H69AR growth 86K = growth inhibitors of human H69AR lung tumor cells. H69AR lung tumor viability, ATP luminescence, 72 h; hits give low values. viability, % at 10 µM. 6% of 85,000 active. AID 598;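 active = viability at or below 40%; inactive = viability above 40%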;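 also: multidrug resistant small cell line overexpressing MRP-1 efflux transporter; 100% = mean luminescence of untreated control wells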
# * hit, by the source's call; . = no result shown. Shown is part of a subset that was picked to be rich in hits.
SMILES,PTEN del growth,HCT116 bCat-KO,HUVEC prolif 384,Fibroblast inh,H69AR growth 86K
Cn1c(SCC(=O)Nc2ccc(N3CCOCC3)cc2)nnc1-c1ccccc1,119,107,15*,105,86
N#CC1(C#N)COC23CCCCC2C1(C#N)C(=N)O3 (centres undefined),102,96,78,66,8.2*
CC(C)(C)c1ccc(-c2n[nH]c(=S)n2C2CCCC2)cc1,68,36,70,85,58
CCc1ccc(-c2nc(CN3CCC(C(=O)NCCc4ccc(OC)c(OC)c4)CC3)c(C)o2)cc1,15,2.0*,55,90,69
CC1Cc2ccccc2N1C(=O)c1ccnc(C(C)(C)C)c1 (centres undefined),82,83,97,94,87
COc1cccc(Oc2cn[nH]c2-c2ccc(O)cc2O)c1,93,94,84,87,73
COc1cc(/C=N/NC(=O)CCn2c3ccccc3c3ccccc32)cc(OC)c1OC,93,95,.,.,.
O=C(/C=C/c1cn(CC(O)CN2CCCCCC2)c2ccccc12)c1cccs1 (centres undefined),1.9*,1.2*,.,.,.
Cc1nc2ccccc2nc(C)c1=NO,99,82,95,93,27*
COc1ccccc1-c1ccc(=O)n(CC(=O)NCc2ccc3c(c2)OCO3)n1,98,104,99,93,102
Cc1cc(C)n2nc(SCC(=O)Nc3c(C)nn(-c4ccccc4)c3C)nc2n1,114,106,112,109,91
O=C(COc1ccccc1)n1nc(-c2ccc(Cl)cc2)nc1NCc1ccco1,62,45,58,74,12*
COc1ccc2cc(-c3nc4ccccc4n3C)c(=O)oc2c1,88,94,101,101,92
Cc1[nH]c2c(C)cccc2c1CCNC(=O)c1ccc2c(c1[N+](=O)[O-])C(=O)c1ccccc1C2=O,2.0*,2.1*,.,.,.
CCN1C(=O)/C(=C2/C=Cc3ccccc3N2C)OC1=S,15,10,88,91,28*
Cc1ccc(S(=O)(=O)NCCC(=O)NCc2ccc3c(c2)OCO3)cc1C,94,90,101,104,103
C/C(=N/OCO/N=C(\C)c1ccccc1F)c1ccccc1F,87,98,.,.,.
CCSc1nnc(NC(=O)CCNS(=O)(=O)c2cc(Br)cnc2N)s1,105,91,88,95,39*
CCOC(=O)NC(NCCc1ccccc1)(C(F)(F)F)C(F)(F)F,104,101,98,98,12*
CCCn1c(=N)n(CC(O)c2ccco2)c2ccccc21 (centres undefined),79,77,96,102,86
CC1CN(c2nc(-c3ccc(Br)cc3)nnc2-c2ccccc2)CC(C)N1 (centres undefined),1.0*,0.9*,.,.,.
CC(=O)[C@@]1(O)CC[C@H]2[C@@H]3CCC4=CC(=O)CC[C@]4(C)[C@H]3[C@@H](O)C[C@@]21C,97,88,97,94,92
OCCN1CCN(C2Cc3cc(Cl)ccc3Sc3ccc(Cl)cc32)CC1 (stereo not drawn) (tested in a mixture with another compound),44,33,2.4*,92,8.9*
Cc1nn(-c2ccccc2)c(Cl)c1/C=C/C(=O)c1ccccc1,4,8,.,.,.
CCN(CC)S(=O)(=O)c1ccc(S(=O)(=O)Nc2ccc3c(c2)oc2ccccc23)cc1,75,77,63,97,33*
SMILES,PTEN del growth,HCT116 bCat-KO,HUVEC prolif 384,Fibroblast inh,H69AR growth 86K
CCc1ccc(-c2cn(-c3nc(C)cc(C)n3)c(=N)o2)cc1,61,70,59,84,1.2*
Cc1ccc(C(=O)N/C(N)=N/c2nc3ccccc3o2)cc1,39,44,94,103,47
Cc1cc(C(=O)NCCCN2CCN(c3cc(Cl)ccc3C)CC2)n(-c2ccccc2)n1,38,34,69,80,31*
CCSC1=NC2(CCCCC2)Nc2sc3c(c21)CCCC3,84,82,78,89,2.2*
CC(Sc1ccc(Cl)cc1)C(=O)Nc1ccc2c(c1)OCO2 (centres undefined),82,93,94,103,97
Cc1ccc(C)c(S(=O)(=O)NCCOC(=O)Nc2sc(=S)n(C)c2C)c1,80,83,89,95,86
CCOc1ccccc1NC(=O)CN(c1ccc(OC)cc1)S(=O)(=O)c1c(C)noc1C,13,18,47,47*,88
CCOc1ccccc1-c1nc(-c2cc3ccc(C)cc3[nH]c2=O)no1,76,87,89,100,40*
Cc1ccc(S(=O)(=O)Nc2ccccc2-c2ccccc2NS(=O)(=O)c2ccc(C)cc2)cc1,76,76,.,.,.
N#Cc1c(NC(=O)CSc2nnnn2C2CCCC2)sc2c1CCCC2,111,89,102,93,7.7*
CCNc1nc(NCC)nc(OCCOC(=O)Nc2ccccc2)n1,98,91,.,.,.
Cc1n[nH]c(C)c1S(=O)(=O)N(CC(=O)N1CCc2ccccc21)c1ccc(C(C)C)cc1,74,80,44,63,31*
COc1ccc(C2C(=O)N(C3CCCCC3)CC(=O)N2C2CCCC2)cc1 (centres undefined),78,76,101,93,50
O=C(CCc1nc(-c2ccccc2F)no1)Nc1ccc(Oc2ccccc2)cc1,15,9,32,60,29*
C=CCn1c(SCC(=O)c2[nH]c(C)c(C(=O)OCC)c2C)nc2scc(-c3ccc(OC)c(OC)c3)c2c1=O,0.8*,1.0*,.,.,.
CCCn1c(SCC(=O)Nc2c(C)cccc2CC)nnc1C(C)C,90,89,99,110,92
O=C(Nc1ccc(C(F)(F)F)cc1)c1cccnc1N1CCOCC1,91,95,82,83,39*
CC1(c2ccccc2)CC(C)(C)N2C(=O)C3(C(C#N)=C(N)Oc4cc(O)ccc43)c3cccc1c32 (centres undefined),1.5*,1.4*,13*,101,80
Cc1cc(C(=O)NCC2CCCO2)n(-c2ccccc2)n1 (centres undefined),97,96,97,100,94
CCCCCCOc1ccc(/C(N)=N/O)cc1,83,96,80,92,35*
CCn1c(COc2ccc(Cl)cc2)nnc1SCc1nc2ccccc2[nH]1,40,38,88,91,4.4*
Cc1ccc(C(=O)N/N=C\c2ccc([N+](=O)[O-])s2)cn1,2.6*,2.4*,.,.,.
CCn1c(=N)n(CC(O)COc2cccc(C)c2)c2ccccc21 (centres undefined),40,32,87,72,76
O=C(CC1CCCCC1)NCC1CCCO1 (centres undefined),85,94,97,103,93
CN1CCN(CCCN2c3ccccc3Sc3ccc(C(F)(F)F)cc32)CC1,1.5*,1.7*,2.4*,62,0.6*
SMILES,PTEN del growth,HCT116 bCat-KO,HUVEC prolif 384,Fibroblast inh,H69AR growth 86K
COc1ccc(CCN2C(=O)c3[nH]nc(-c4ccccc4O)c3C2c2ccccc2)cc1OC (centres undefined),27,24,78,90,39*
OCCN1CCN(CCCN2c3ccccc3Sc3ccc(C(F)(F)F)cc32)CC1,1.5*,1.7*,2.9*,47*,0.8*
O=C(NCCN1CCOCC1)NC1(C(F)(F)F)Oc2ccc(Cl)cc2O1 (centres undefined),31,24,.,.,.
CC1(C)Cc2ccccc2C(N/N=C/c2cccc(F)c2)=N1,91,100,.,.,.
Cc1cc(Cl)ccc1OCCCC(=O)NO,77,67,92,81,3.1*
CCCCCCNCc1ccc(Br)cc1,86,84,.,.,.
COc1ccc(/C=C/C(=O)N2CCN(S(=O)(=O)/C=C/c3ccccc3)CC2)cc1OC,87,87,.,.,.
